Consider 49 compounds from ChEMBL document CHEMBL4152184, “NB 06: From a simple lysosomotropic aSMase inhibitor to tools for elucidating the role of lysosomes in signaling apoptosis and LPS-induced inflammation” (Eur J Med Chem, 2018).

A word on the IC50: it is the concentration at which inhibition is half-maximal.

Molecules are shown by their SMILES. Active and inactive are the calls of the source. The calls are words filed in the database; no cut-off is given here.

Experiment [1] has as its target T1, Sphingomyelin phosphodiesterase (Homo sapiens, UniProt P17405).
T1 sequence (P17405 whole entry): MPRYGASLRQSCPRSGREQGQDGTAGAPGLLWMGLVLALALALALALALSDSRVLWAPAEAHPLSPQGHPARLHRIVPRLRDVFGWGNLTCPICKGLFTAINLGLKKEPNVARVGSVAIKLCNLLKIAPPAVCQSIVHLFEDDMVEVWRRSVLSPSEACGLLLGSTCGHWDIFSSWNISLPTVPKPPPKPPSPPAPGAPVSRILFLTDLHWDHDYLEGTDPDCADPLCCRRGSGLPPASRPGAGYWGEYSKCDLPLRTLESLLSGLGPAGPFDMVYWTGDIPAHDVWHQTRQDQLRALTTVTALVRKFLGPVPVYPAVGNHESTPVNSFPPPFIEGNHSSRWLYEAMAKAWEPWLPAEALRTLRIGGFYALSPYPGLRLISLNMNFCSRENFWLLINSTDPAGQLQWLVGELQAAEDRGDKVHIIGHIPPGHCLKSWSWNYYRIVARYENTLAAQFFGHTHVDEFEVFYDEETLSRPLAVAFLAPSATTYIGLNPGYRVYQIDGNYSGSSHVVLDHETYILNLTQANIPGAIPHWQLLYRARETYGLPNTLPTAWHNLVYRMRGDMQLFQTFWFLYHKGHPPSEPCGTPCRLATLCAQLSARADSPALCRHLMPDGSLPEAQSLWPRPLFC
The experiment in a line: Inhibition of mmLDL-stimulated acid sphingomyelinase in human PBMC lysates using BODIPY FL C5-sphingomyelin as substrate preincubated for 30 mins followed by mmLDL stimulation measured after 2 hrs by HPLC method.

The test system of experiment [2] is PBMC. The experiment in a line: Inhibition of mmLDL-stimulated apoptosis in human PBMC assessed as apoptotic cells at 2 uM preincubated for 30 mins followed by mmLDL stimulation measured after 4 hrs by YO-PRO-1/Hoechst 33342 staining based assay (reference value: 100%). Details: scale not given: the % may be the effect or the level left. The class given is functional. In outline: (§1)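 PBMC pre-incubated 30 min with 2 μM compound, then stimulated with mmLDL (27 μg/mL; line 5) or TNFalpha (3 ng/mL; line 1) for 4 h. Apoptotic cells stained with YO-PRO-1 and all cells with Hoechst 33342. Each plate had control, stimulus, compound alone and compound plus stimulus; n = 3. Values are on a 0% (untreated control, corrected for spontaneous apoptosis) to 100% (stimulus alone) scale; means ± SE.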

Experiment [3] relates to PBMC. Put plainly: Inhibition of TNFalpha-stimulated apoptosis in human PBMC assessed as apoptotic cells at 2 uM preincubated for 30 mins followed by TNFalpha stimulation measured after 4 hrs by YO-PRO-1/Hoechst 33342 staining based assay relative to control. Type of experiment: functional. The arrangement: scale not given: the % may be the effect or the level left. In outline: as §1

The target of experiment [4] is T2, Sphingomyelin phosphodiesterase (Homo sapiens) (UniProt P17405).
T2 sequence (whole entry): T1 sequence (P17405 whole entry)
The experiment in a line: Inhibition of mmLDL-stimulated acid sphingomyelinase in human PBMC lysates assessed as enzyme residual activity at 25 uM using BODIPY FL C5-sphingomyelin as substrate preincubated for 30 mins followed by mmLDL stimulation measured after 2 hrs by HPLC method.

The target in experiment [5] is T2, Sphingomyelin phosphodiesterase (Homo sapiens). Put plainly: Inhibition of mmLDL-stimulated acid sphingomyelinase in human PBMC lysates at 0.5 to 50 uM preincubated for 30 mins followed by mmLDL stimulation measured after 4 hrs by YO-PRO-1/Hoechst 33342 staining based assay.

On to `COc1ccc(CCNCCNc2cccc3ccccc23)cc1OC`, for which the 50% inhibitory concentration (IC50) in experiment [1] is 112 µM. In the experiment on PBMC [2], the Activity is recorded as 65%.

With `COc1ccc(CCN(C)CCCN2C(=O)COc3ccccc32)cc1`, in experiment [1], the IC50 was determined as 38 µM.

With `COc1ccc(CCNCCCNC2c3ccccc3CCc3ccccc32)cc1OC`, the concentration for half-maximal inhibition (IC50) in experiment [1] was 39 µM. The Activity in the experiment on PBMC [2] is recorded as 43%.

For `COc1ccc(CC(=O)N(C)CCCn2c3ccccc3c3ccccc32)cc1`, the IC50 in experiment [1] is over 250 µM. The Activity with PBMC [2] is 100%.

The compound `COc1ccc(CCNCc2cccc3ccccc23)cc1OC` returned an IC50 in experiment [1] of 96 µM. The Activity in the experiment on PBMC [2] is on record as 86%.

Regarding `COc1ccc(CCN(C)CCN2c3ccccc3CCc3ccccc32)cc1`, in experiment [1], the IC50 is 17 µM. Also, the Activity in the experiment on PBMC [3] turned out to be 35%; with PBMC [2], 49%.

On to `COc1ccc(CCN(C)CCN2c3ccccc3Sc3ccccc32)cc1`, for which the Activity in the experiment on PBMC [3] and in the experiment with PBMC [2] was 25% each time.

Consider `CN(C)CCCN1c2ccccc2Sc2ccc(Cl)cc21` [CHLORPROMAZINE], for which the 50% inhibitory concentration (IC50) in experiment [1] was found to be 11 µM.

In experiment [1], `COc1ccc(CCN(C)CCCN2c3ccccc3Sc3ccc(Cl)cc32)cc1OC` had an IC50 of 12 µM. For the same compound, the Activity with PBMC [3] was 18%; with PBMC [2] it was 31%.

`COc1ccc(CC(=O)N(C)CCCN2c3ccccc3CCc3ccccc32)cc1` yielded an IC50 in experiment [1] of 107 µM. Also, the Activity in the experiment on PBMC [2] stood at 69%.

In turn, `COc1ccc(Cn2c(=O)c3ccccc3n(Cc3ccc(OC)cc3)c2=O)cc1` showed a concentration for half-maximal inhibition (IC50) in experiment [1] of over 250 µM. In addition, the Activity with PBMC [2] is on record as 4%.

`COc1ccc(CCN(C)CCCn2c3ccccc3c3ccccc32)cc1OC` displayed an IC50 in experiment [1] of 14 µM. For the same compound, the Activity in the experiment on PBMC [3] is reported as 41%; in the experiment with PBMC [2], 24%.

As for `COc1ccc(CCNCCCNC2c3ccccc3CCc3ccccc32)cc1`, half-maximal inhibition in experiment [1] (IC50) required 17 µM.

`COc1ccc(Cn2c(=O)[nH]c3ccccc3c2=O)cc1` registered a half-maximal inhibitory concentration (IC50) in experiment [1] of over 250 µM. The Activity amounted to 59% in the experiment with PBMC [3] and 57% with PBMC [2].

Take `COc1ccc(CN2C(=O)COc3ccccc32)cc1`: in experiment [1], the IC50 was over 250 µM. The Activity in the experiment on PBMC [2] turned out to be 100%.

Turning to `COc1ccc(CCN(C)CCCN(c2ccccc2)c2ccccc2)cc1OC`, the Activity with PBMC [2] is given as 59%.

Consider `COc1ccc(CCN(C)CCC=C2c3ccccc3CCc3ccccc32)cc1OC`, for which half-maximal inhibition in experiment [1] (IC50) required 10 µM. The Activity in the experiment with PBMC [2] amounted to 79%.

Turning to `COc1ccc(CCN(C)CCCn2ccc3ccccc32)cc1`, it took 21 µM to reach half-maximal inhibition in experiment [1] (IC50). In addition, the Activity with PBMC [2] stood at 84%.

With `CNCCCN1c2ccccc2CCc2ccccc21`, the Activity in experiment [4] is 20%.

The compound `COc1ccc(CCNCc2cccc3ccccc23)cc1` showed a half-maximal inhibitory concentration (IC50) in experiment [1] of 240 µM. Besides, the Activity in the experiment with PBMC [2] is 100%.

The compound `COc1cc(CCN(C)CCCn2c3ccccc3c3ccccc32)c(OC)cc1CCN(C)CCCn1c2ccccc2c2ccccc21` returned a half-maximal inhibitory concentration (IC50) in experiment [1] of 10 µM. Also, in experiment [5], the inhibition result was “Active”. The Activity in the experiment with PBMC [2] is reported as 7%.

In the case of `COc1ccc(CCN(C)CCCN2c3ccccc3Sc3ccccc32)cc1`, in experiment [1], the IC50 is 9 µM. Further, the Activity with PBMC [2] is 100%.

Turning to `COc1ccc(CCN(C)C(F)(F)C(F)(F)C(F)(F)C(F)(F)n2c3ccccc3c3ccccc32)cc1`, the IC50 in experiment [1] was over 250 µM. Also, in the experiment on PBMC [2], the Activity came to 80%.

As to `COc1ccc(CCN(C)CCN2c3ccccc3Sc3ccccc32)cc1OC`, in the experiment on PBMC [2], the Activity was 72%.

The compound `COc1ccc(CCN2[C@H](C)CN(CCCn3c4ccccc4c4ccccc43)C[C@@H]2C)cc1OC` displayed a half-maximal inhibitory concentration (IC50) in experiment [1] of 141 µM. The Activity in the experiment with PBMC [2] was found to be 35%.

In the case of `COc1ccc(CCN2CCN(CCn3c4ccccc4c4ccccc43)CC2)cc1`, the Activity came to 16% with PBMC [3] and 14% in the experiment with PBMC [2].

For `COc1ccc(CCN2[C@H](C)CN(CCCn3c4ccccc4c4ccccc43)C[C@@H]2C)cc1`, the results for the Activity in the experiment on PBMC [3] and in the experiment on PBMC [2] were 0% and 25%, respectively.

In experiment [1], `COc1ccc(CCN(C)CCCN2c3ccccc3Sc3ccccc32)cc1OC` registered an IC50 of 16 µM. Also, the Activity with PBMC [2] worked out at 52%.

Turning to `COc1ccc(CCN(C)CCCN2c3ccccc3Sc3ccc(Cl)cc32)cc1`, the Activity with PBMC [2] is listed as 71%.

In turn, `COc1ccc(CCN(C)CCCN2Cc3ccccc3CCc3ccccc32)cc1` yielded an IC50 in experiment [1] of 17 µM. Moreover, the Activity with PBMC [3] was 2%; in the experiment on PBMC [2], 8%.

In the case of `CN(C)CCCN1c2ccccc2CCc2ccccc21` [IMIPRAMINE], the 50% inhibitory concentration (IC50) in experiment [1] is 5 µM. Moreover, the Activity stood at 16% with PBMC [3] and 15% in the experiment on PBMC [2].

The compound `COc1ccc(CC(=O)N(C)CCCN2c3ccccc3Sc3ccc(Cl)cc32)cc1OC` showed an IC50 in experiment [1] of over 250 µM. The Activity in the experiment on PBMC [2] is on record as 41%.

Take `COc1ccc(CCN2CCCn3c4c(c5ccccc53)CCCC42)cc1` (stereo not given): the IC50 in experiment [1] came to 15 µM. Moreover, the Activity with PBMC [2] worked out at 25%.

On to `COc1ccc(CCN(C)CCC=C2c3ccccc3CCc3ccccc32)cc1`, for which the half-inhibitory concentration (IC50) in experiment [1] was 10 µM. Also, the Activity in the experiment with PBMC [2] is listed as 10%.

The compound `COc1ccc(CCN(Cc2ccccc2)c2ccccn2)cc1` yielded an IC50 in experiment [1] of over 250 µM. Further, the Activity in the experiment on PBMC [2] is reported as 85%.

`COc1ccc(CCN(C)CCCN2c3ccccc3CCc3ccccc32)cc1OC` had an IC50 in experiment [1] of 31 µM. The Activity with PBMC [2] is given as 73%.

Turning to `COc1ccc(CCN(C)CCN2c3ccccc3CCc3ccccc32)cc1OC`, the figures for the Activity in the experiment on PBMC [3] and in the experiment with PBMC [2] were 58% and 30%, respectively.

Compound `COc1ccc(Cn2c3ccccc3c3ccccc32)cc1` had an IC50 in experiment [1] of 156 µM. For the same compound, the Activity in the experiment with PBMC [3] amounted to 30%; in the experiment with PBMC [2], 14%.

In the case of `COc1ccc(CCN(C)CCCN2c3ccccc3CCc3ccccc32)cc1`, the Activity in the experiment on PBMC [3] amounted to 30%; in the experiment on PBMC [2] it was 36%.

As to `COc1ccc(CN(C)CCCn2c3ccccc3c3ccccc32)cc1`, the Activity in the experiment on PBMC [2] is reported as 17%.

Regarding `COc1ccc(CCN(C)CCn2c3ccccc3c3ccccc32)cc1`, in experiment [1], the IC50 came to 6 µM. Moreover, the Activity is 55% in the experiment with PBMC [3] and 9% in the experiment on PBMC [2].

On to `COc1ccc(CCN2CCCN(C3c4ccccc4CCc4ccccc43)C2)cc1`, for which the figures for the Activity in the experiment with PBMC [3] and with PBMC [2] were 17% and 27%, respectively.

Consider `COc1ccc(CCN(C)CCCN2c3ccccc3Oc3ccccc32)cc1`, for which the Activity in the experiment on PBMC [3] is recorded as 43%; in the experiment on PBMC [2], 25%.

Consider `COc1ccc(CCN(C)CCCN2c3ccccc3Oc3ccccc32)cc1OC`, for which the IC50 in experiment [1] was determined as 13 µM. Moreover, the Activity in the experiment with PBMC [2] is on record as 36%.

In turn, `COc1ccc(CCNCCNc2cccc3ccccc23)cc1` came in with a half-maximal inhibitory concentration (IC50) in experiment [1] of 116 µM. Besides, the Activity with PBMC [2] came to 87%.

Regarding `COc1ccc(CCN2CCn3c4c(c5ccccc53)CCCC42)cc1` (stereo not given), the IC50 in experiment [1] was over 250 µM. Also, in the experiment with PBMC [2], the Activity came out at 19%.

For `COc1ccc(CCN(C)CCCN(c2ccccc2)c2ccccc2)cc1`, the IC50 in experiment [1] was over 250 µM. In addition, the Activity with PBMC [2] stood at 35%.

In experiment [1], `COc1ccc(CC(=O)N(C)CCN2c3ccccc3CCc3ccccc32)cc1` came in with an IC50 of over 250 µM. Besides, the Activity in the experiment with PBMC [3] amounted to 90%; in the experiment on PBMC [2], 94%.

On to `COc1ccc(CCN2[C@H](C)CN(CCCN3c4ccccc4Oc4ccccc43)C[C@@H]2C)cc1`, for which the concentration for half-maximal inhibition (IC50) in experiment [1] stood at 43 µM. For the same compound, the Activity with PBMC [2] was determined as 10%.
